pIC50: −log10 of the molar value. Each block holds one molecule with its values, some of them ahead of it.
What was measured:
Histone deacetylase = assay: Inhibition of class 1 HDAC (unknown origin); assay type: protein assay, Homo sapiens
OVCAR-4 = assay: Growth inhibition of human OVCAR4 cells by sulforhodamine B colorimetric method; assay type: functional
Procedure, shortened: (§1)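 Tested in a human cancer cell line panel. Five concentrations were used per compound, spanning either 10^-10–10^-6 M or 10^-8–10^-4 M. Growth was read by sulforhodamine B colorimetry.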

[1] = Growth inhibition of human MKN1 cells by sulforhodamine B colorimetric method; assay type: functional; conditions: MKN-1; procedure, shortened: as §1
[2] = Growth inhibition of human HBC5 cells by sulforhodamine B colorimetric method; assay type: functional; procedure, shortened: as §1
U-251 = assay: Growth inhibition of human U251 cells by sulforhodamine B colorimetric method; assay type: functional; procedure, shortened: as §1
SF-539 = assay: Growth inhibition of human SF539 cells by sulforhodamine B colorimetric method; assay type: functional; procedure, shortened: as §1
ACHN = assay: Growth inhibition of human ACHN cells by sulforhodamine B colorimetric method; assay type: functional; procedure, shortened: as §1
[3] = Growth inhibition of human HCC2998 cells by sulforhodamine B colorimetric method; assay type: functional; conditions: HCC 2998; procedure, shortened: as §1
MKN-45 = assay: Growth inhibition of human MKN45 cells by sulforhodamine B colorimetric method; assay type: functional; procedure, shortened: as §1
KM12 = assay: Growth inhibition of human KM12 cells by sulforhodamine B colorimetric method; assay type: functional; procedure, shortened: as §1
MKN-74 = assay: Growth inhibition of human MKN74 cells by sulforhodamine B colorimetric method; assay type: functional; procedure, shortened: as §1
MDA-MB-231 = assay: Growth inhibition of human MDA-MB-231 cells by sulforhodamine B colorimetric method; assay type: functional; procedure, shortened: as §1
HT-29 = assay: Growth inhibition of human HT-29 cells by sulforhodamine B colorimetric method; assay type: functional; procedure, shortened: as §1
[4] = Growth inhibition of human BSY1 cells by sulforhodamine B colorimetric method; assay type: functional; conditions: BSY-1; procedure, shortened: as §1
HCT-116 = assay: Growth inhibition of human HCT116 cells by sulforhodamine B colorimetric method; assay type: functional; procedure, shortened: as §1
[5] = Growth inhibition of human HBC4 cells by sulforhodamine B colorimetric method; assay type: functional; procedure, shortened: as §1
SF-268 = assay: Growth inhibition of human SF268 cells by sulforhodamine B colorimetric method; assay type: functional; procedure, shortened: as §1
OVCAR-5 = assay: Growth inhibition of human OVCAR5 cells by sulforhodamine B colorimetric method; assay type: functional; procedure, shortened: as §1
LOX IMVI = assay: Growth inhibition of human LOXIMVI cells by sulforhodamine B colorimetric method; assay type: functional; procedure, shortened: as §1
A549 = assay: Growth inhibition of human A549 cells by sulforhodamine B colorimetric method; assay type: functional; procedure, shortened: as §1
MKN-28 = assay: Growth inhibition of human MKN28 cells by sulforhodamine B colorimetric method; assay type: functional; procedure, shortened: as §1
SK-OV-3 = assay: Growth inhibition of human SKOV3 cells by sulforhodamine B colorimetric method; assay type: functional; procedure, shortened: as §1
DMS-114 = assay: Growth inhibition of human DMS114 cells by sulforhodamine B colorimetric method; assay type: functional; procedure, shortened: as §1
SNB-75 = assay: Growth inhibition of human SNB75 cells by sulforhodamine B colorimetric method; assay type: functional; procedure, shortened: as §1
SNB-78 = assay: Growth inhibition of human SNB78 cells by sulforhodamine B colorimetric method; assay type: functional; procedure, shortened: as §1
DU-145 = assay: Growth inhibition of human DU145 cells by sulforhodamine B colorimetric method; assay type: functional; procedure, shortened: as §1
NCI-H522 = assay: Growth inhibition of human NCI-H522 cells by sulforhodamine B colorimetric method; assay type: functional; procedure, shortened: as §1
[6] = Selectivity index, ratio of IC50 for mouse HDAC6 to IC50 for human HDAC1
Procedure, shortened: (§2)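 FLAG-tagged HDAC1 or HDAC6 was expressed in cells grown 24 h in DMEM, then lysed in Tris/NaCl/EDTA/NP40 buffer. The enzyme was immunoprecipitated with anti-FLAG M2 and eluted with FLAG peptide. It was incubated with Ac-KGLGK(Ac)-MCA (2 mM stock) and 100 μM DTT at 37 °C for 30 min, then trypsin at 37 °C for 15 min. AMC fluorescence was read. IC50 is the mean±SD of ≥3 curves. The ratios are computed from these IC50s.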

[7] = Growth inhibition of human RXF631L cells by sulforhodamine B colorimetric method; assay type: functional; conditions: RXF 631; procedure, shortened: as §1
HCT-15 = assay: Growth inhibition of human HCT15 cells by sulforhodamine B colorimetric method; assay type: functional; procedure, shortened: as §1
DMS-273 = assay: Growth inhibition of human DMS273 cells by sulforhodamine B colorimetric method; assay type: functional; procedure, shortened: as §1
NCI-H460 = assay: Growth inhibition of human NCI-H460 cells by sulforhodamine B colorimetric method; assay type: functional; procedure, shortened: as §1
MKN-7 = assay: Growth inhibition of human MKN7 cells by sulforhodamine B colorimetric method; assay type: functional; procedure, shortened: as §1
OVCAR-3 = assay: Growth inhibition of human OVCAR3 cells by sulforhodamine B colorimetric method; assay type: functional; procedure, shortened: as §1
OVCAR-8 = assay: Growth inhibition of human OVCAR8 cells by sulforhodamine B colorimetric method; assay type: functional; procedure, shortened: as §1
SF-295 = assay: Growth inhibition of human SF295 cells by sulforhodamine B colorimetric method; assay type: functional; procedure, shortened: as §1
NCI-H226 = assay: Growth inhibition of human NCI-H226 cells by sulforhodamine B colorimetric method; assay type: functional; procedure, shortened: as §1
MCF7 = assay: Growth inhibition of human MCF7 cells by sulforhodamine B colorimetric method; assay type: functional; procedure, shortened: as §1
PC-3 = assay: Growth inhibition of human PC3 cells by sulforhodamine B colorimetric method; assay type: functional; procedure, shortened: as §1
St-4 = assay: Growth inhibition of human St-4 cells by sulforhodamine B colorimetric method; assay type: functional; procedure, shortened: as §1
NCI-H23 = assay: Growth inhibition of human NCI-H23 cells by sulforhodamine B colorimetric method; assay type: functional; procedure, shortened: as §1
[8] = molecular target: Protein deacetylase HDAC6 (Mus musculus, UniProt Q9Z2V5); assay: Inhibition of mouse HDAC6 using Ac-KGLGK(Ac)-MCA as substrate after 30 mins by fluorescence assay
Protein deacetylase HDAC6, sequence (Q9Z2V5 whole entry): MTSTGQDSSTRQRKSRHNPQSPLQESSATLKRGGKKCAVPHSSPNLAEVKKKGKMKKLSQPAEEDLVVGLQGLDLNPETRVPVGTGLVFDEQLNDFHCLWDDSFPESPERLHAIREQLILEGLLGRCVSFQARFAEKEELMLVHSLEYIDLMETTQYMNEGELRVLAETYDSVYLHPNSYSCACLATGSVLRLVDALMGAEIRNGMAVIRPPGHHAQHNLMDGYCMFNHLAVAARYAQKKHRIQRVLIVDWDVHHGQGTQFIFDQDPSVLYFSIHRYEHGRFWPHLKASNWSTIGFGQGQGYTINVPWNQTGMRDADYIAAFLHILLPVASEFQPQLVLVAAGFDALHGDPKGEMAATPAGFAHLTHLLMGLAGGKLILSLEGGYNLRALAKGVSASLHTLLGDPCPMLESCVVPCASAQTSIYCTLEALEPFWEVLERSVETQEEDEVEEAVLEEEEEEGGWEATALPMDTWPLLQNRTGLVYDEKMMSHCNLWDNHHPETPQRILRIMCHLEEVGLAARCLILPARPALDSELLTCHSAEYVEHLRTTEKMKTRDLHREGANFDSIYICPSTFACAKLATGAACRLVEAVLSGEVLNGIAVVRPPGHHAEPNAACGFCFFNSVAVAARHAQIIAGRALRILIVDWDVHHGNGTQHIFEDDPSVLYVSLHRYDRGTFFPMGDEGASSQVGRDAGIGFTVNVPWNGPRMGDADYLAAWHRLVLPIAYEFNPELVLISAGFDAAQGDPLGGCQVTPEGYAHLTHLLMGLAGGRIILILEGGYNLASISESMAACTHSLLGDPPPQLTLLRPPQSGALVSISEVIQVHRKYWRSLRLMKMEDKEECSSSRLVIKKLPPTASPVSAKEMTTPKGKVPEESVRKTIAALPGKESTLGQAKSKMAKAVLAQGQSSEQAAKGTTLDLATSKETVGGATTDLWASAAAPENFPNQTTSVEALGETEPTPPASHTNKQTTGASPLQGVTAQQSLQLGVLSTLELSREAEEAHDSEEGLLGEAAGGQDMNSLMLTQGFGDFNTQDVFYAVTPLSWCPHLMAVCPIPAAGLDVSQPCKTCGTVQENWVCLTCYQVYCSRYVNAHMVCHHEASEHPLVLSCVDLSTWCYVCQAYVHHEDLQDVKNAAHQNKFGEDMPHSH

[9] = molecular target: Histone deacetylase 1 (Homo sapiens) (UniProt Q13547); assay: Ratio of FK228 IC50 to compound IC50 for human HDAC1 using Ac-KGLGK(Ac)-MCA as substrate after 30 mins by fluorescence assay; procedure, shortened: as §2
Histone deacetylase 1 (Homo sapiens), sequence (Q13547 whole entry): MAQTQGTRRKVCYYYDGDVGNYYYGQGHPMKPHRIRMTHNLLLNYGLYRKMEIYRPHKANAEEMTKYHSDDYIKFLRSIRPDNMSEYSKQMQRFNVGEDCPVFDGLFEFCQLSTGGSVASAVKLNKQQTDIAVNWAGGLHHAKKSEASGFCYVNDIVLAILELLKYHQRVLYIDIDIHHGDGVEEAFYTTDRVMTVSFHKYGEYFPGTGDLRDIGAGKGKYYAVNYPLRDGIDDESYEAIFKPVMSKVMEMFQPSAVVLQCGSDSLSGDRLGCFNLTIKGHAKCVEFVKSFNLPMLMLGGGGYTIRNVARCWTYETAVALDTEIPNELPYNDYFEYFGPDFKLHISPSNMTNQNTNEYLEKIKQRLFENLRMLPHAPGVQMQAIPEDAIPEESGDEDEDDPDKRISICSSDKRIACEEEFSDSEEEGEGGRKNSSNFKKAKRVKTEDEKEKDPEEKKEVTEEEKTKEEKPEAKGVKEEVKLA

IC50 (Histone deacetylase): 2.2 nM
Structure (SMILES): CCC(C)[C@H]1NC(=O)[C@H]2CSSCC/C=C/[C@H](CC(=O)N[C@H](C)C(=O)N2)OC(=O)C[C@@H]1O (stereo partly drawn) [spiruchostatin B]

GI50 (OVCAR-4): 4.7 nM | GI50 (U-251): 2.7 nM | GI50 (ACHN): 21 nM | GI50 (MKN-45): 9.6 nM | GI50 (MKN-74): 2.9 nM | GI50 (MDA-MB-231): 1.7 nM | GI50 (HT-29): 2.2 nM | GI50 (HCT-116): 1.3 nM | GI50 (OVCAR-5): 1.2 nM | GI50 (A549): 0.97 nM | GI50 (MKN-28): 9.5 nM | GI50 (SK-OV-3): 2.3 nM | GI50 (DU-145): 4 nM | GI50 (NCI-H522): 0.39 nM | Ratio IC50 [6]: 320 | GI50 (HCT-15): 210 nM | GI50 (NCI-H460): 2.8 nM | GI50 (MKN-7): 5.8 nM | GI50 (OVCAR-3): 2.2 nM | GI50 (OVCAR-8): 2.7 nM | GI50 (NCI-H226): 4 nM | GI50 (MCF7): 2.9 nM | GI50 (PC-3): 8.7 nM | GI50 (NCI-H23): 2.5 nM | pIC50 [8]: 6.62 | Ratio IC50 [9]: 3
Structure (SMILES): CC(C)[C@H]1NC(=O)[C@H]2CSSCC/C=C/[C@H](CC(=O)N[C@H](C(C)C)C(=O)N2)OC(=O)C[C@@H]1O [spiruchostatin D]
GI50 [1]: 2 nM | GI50 [2]: 18 nM | GI50 (SF-539): 0.58 nM | GI50 [3]: 1.5 nM | GI50 (KM12): 2.6 nM | GI50 [4]: 5.2 nM | GI50 [5]: 4.1 nM | GI50 (SF-268): 3.5 nM | GI50 (LOX IMVI): 1.8 nM | GI50 (DMS-114): 3.6 nM | GI50 (SNB-75): 1.9 nM | GI50 (SNB-78): 41 nM | GI50 [7]: 5.9 nM | GI50 (DMS-273): 5.1 nM | GI50 (SF-295): 5.1 nM | GI50 (St-4): 16 nM
